# Measured values from different studies.
# Each line is one published result; the experiments were not run side by side.
# MAOA: Amine oxidase [flavin-containing] A (MAOA, Homo sapiens, UniProt P21397)
# ADRA1A: Alpha-1A adrenergic receptor (ADRA1A, Homo sapiens, UniProt P35348)
# rep papain-like protease: Replicase polyprotein 1ab, papain-like protease (rep, Severe acute respiratory syndrome coronavirus 2, UniProt P0DTD1)
# rep helicase: Replicase polyprotein 1ab, helicase (rep, Severe acute respiratory syndrome coronavirus 2, UniProt P0DTD1)
SMILES,target,assay,endpoint,result
C#CCN(C)CCCCCCOc1cccc(CN(C)c2c3c(nc4ccc(C)cc24)CCCC3)c1,MAOA,"enzyme activity, inhibitor, fluorescence",IC50,4.87 µM
COC(=O)c1cc(N(C)C(=O)c2ccn3ncc(-c4ccc(C(=O)O)cc4)c3c2)ccc1Cl,ADRA1A,cell-free assay,IC50,> 30 µM
CCCC(C(=O)Nc1cc(NC2CNC2)ccc1C)n1cccc2nc(SCc3ccc(F)cc3)nc1-2 (stereo not shown),rep papain-like protease,"enzyme activity, inhibitor",IC50,1.48 µM
CCCNC(=O)[C@H]1O[C@@H]1C(=O)N[C@H](C(=O)N1CCC[C@H]1C(=O)O)[C@@H](C)CC,rep papain-like protease,"enzyme activity, inhibitor, FRET",IC50,170 µM
C#CCN(C)CCCCCCCCOc1cccc(CN(C)c2c3c(nc4ccc(F)cc24)CCCC3)c1,MAOA,"enzyme activity, inhibitor, fluorescence",IC50,61.3 µM
CSCCNc1nc(SCCC(F)(F)F)nc2c1ncn2[C@@H]1O[C@H](COP(=O)(O)OP(=O)(O)C(Cl)(Cl)P(=O)(O)O)[C@@H](O)[C@H]1O,rep helicase,"enzyme activity, inhibitor",IC50,> 100 µM
CNC(=O)c1ccc(-c2cnn3ccc(C(=O)N(C)c4ccc(Cl)c(C(=O)OC)c4)cc23)cc1,ADRA1A,cell-free assay,IC50,> 30 µM
COc1ccc2cc1Oc1ccc(cc1)C[C@H]1c3c(cc4c(c3Oc3cc5c(cc3OC)CCN(C)[C@@H]5C2)OCO4)CCN1C,rep helicase,"enzyme activity, inhibitor",IC50,4.5 µM
CCC(C(=O)Nc1cc(NC2COC2)ccc1C)n1cc(F)cc2nc(SCc3ccc(F)cc3)nc1-2 (stereo not shown),rep papain-like protease,"enzyme activity, inhibitor",IC50,0.436 µM
Cc1cc(Nc2ncc(Cl)c(Nc3ccccc3S(=O)(=O)C(C)C)n2)c(OC(C)C)cc1C1CCNCC1,rep papain-like protease,"enzyme activity, inhibitor, FRET",IC50,19.5 µM
C#CCN(C)CCOc1cccc(CN(C)c2c3c(nc4ccccc24)CCCC3)c1,MAOA,"enzyme activity, inhibitor, fluorescence",IC50,10.3 µM
CCC(C(=O)Nc1cc(NC2CCOC2)ccc1C)n1cc(Cl)cc2nc(SCc3ccc(F)cc3)nc1-2 (stereo not shown),rep papain-like protease,"enzyme activity, inhibitor",IC50,0.169 µM
Brc1ccc2c(c1)C(c1ccccn1)=NCc1c(-c3cnco3)ncn1-2,"Translocator protein (Tspo, Rattus norvegicus, UniProt P16257)","ligand displacement, radioligand",Ki,0.331 µM
